Assay results: ChEMBL document CHEMBL4725355, “Design, Synthesis, and Preclinical Evaluation of 3-Methyl-6-(5-thiophenyl)-1,3-dihydro-imidazo[4,5-b]pyridin-2-ones as Selective GluN2B Negative Allosteric Modulators for the Treatment of Mood Disorders” (J Med Chem, 2020); call rule not given here

Legend:
[1] = biological target: T1, Nuclear receptor subfamily 1 group I member 2 (Homo sapiens, UniProt O75469); assay: Activation of human PXR expressed in human DPX2 cells assessed as induction of CYP3A by luciferase reporter gene assay relative to control; assay type: ADME, cell-based
T1 sequence (O75469 whole entry): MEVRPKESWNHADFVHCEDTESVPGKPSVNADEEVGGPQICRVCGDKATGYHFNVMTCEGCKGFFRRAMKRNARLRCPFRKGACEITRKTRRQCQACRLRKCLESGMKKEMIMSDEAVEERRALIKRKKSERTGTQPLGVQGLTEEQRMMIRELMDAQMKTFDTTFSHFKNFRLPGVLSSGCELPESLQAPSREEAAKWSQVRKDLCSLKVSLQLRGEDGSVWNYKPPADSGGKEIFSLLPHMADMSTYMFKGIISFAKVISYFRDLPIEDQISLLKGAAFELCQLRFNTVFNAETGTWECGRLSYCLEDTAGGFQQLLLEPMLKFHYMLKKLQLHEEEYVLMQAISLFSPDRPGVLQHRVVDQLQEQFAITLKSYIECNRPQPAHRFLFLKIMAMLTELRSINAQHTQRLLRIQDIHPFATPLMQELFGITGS
Outline: (§1)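 Luciferase reporter lines were used. DPX2 is HepG2 carrying human PXR plus a CYP3A4 promoter-luciferase construct. 1A2-DRE carries human AhR plus a CYP1A2 promoter with 3 DRE copies. Luminescence was read with ONE-Glo. Activation was expressed relative to rifampicin (PXR) or omeprazole (AhR).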

[2] = Drug level in Sprague-Dawley rat brain hippocampus at 0.03 mg/kg, iv after 120 min by LC-MS/MS analysis; assay type: ADME, organism-based; settings: read-out: Drug uptake
Outline: (§2)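 Single i.v. dose of 0.03 mg/kg in 50% (w/v) PEG/water, pH 7.4; rats n=3 per group, killed at 5, 10, 30, 60 and 120 min. Cerebellum, cortex, striatum and hippocampus dissected, weighed and homogenized; drug quantified by LC-MS/MS and normalized to tissue weight. P<0.05 taken as significant versus cerebellum.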

[3] = Tmax in Sprague-Dawley rat at 500 mg/kg, po administered via gavage after 24 hrs using HPMC formulation by LC-MS/MS analysis; assay type: ADME, organism-based; settings: in vivo
Outline: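 Single oral gavage of a 5% HPMC suspension at 125, 250, 500 or 1000 mg/kg to male Sprague Dawley rats, 3 per group. Plasma was sampled at 6 time points from 0.5 to 24 h.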

[4] = Cmax in monkey at 0.5 mg/kg, po by LC-MS/MS analysis; assay type: ADME, organism-based, Macaca mulatta; design: route oral, dose 0.5 mg/kg; settings: rhesus monkey, in vivo
[5] = Oral bioavailability in dog at 0.5 mg/kg by LC-MS/MS analysis; assay type: ADME, organism-based, Canis lupus familiaris; settings: in vivo
[6] = Solubility of compound in phosphate buffer at pH 7 measured after 3 days; assay type: physicochemical; settings: time 3 day
Outline: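 Solubility in aqueous buffer at pH 2 and pH 7, and in simulated gastric and intestinal fluids.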

[7] = biological target: Voltage-gated inwardly rectifying potassium channel KCNH2 (Homo sapiens, UniProt Q12809); assay: Inhibition of human ERG expressed in CHO cells measured after 5 mins by Qpatch method; assay type: cell-based
Voltage-gated inwardly rectifying potassium channel KCNH2, sequence (Q12809 whole entry): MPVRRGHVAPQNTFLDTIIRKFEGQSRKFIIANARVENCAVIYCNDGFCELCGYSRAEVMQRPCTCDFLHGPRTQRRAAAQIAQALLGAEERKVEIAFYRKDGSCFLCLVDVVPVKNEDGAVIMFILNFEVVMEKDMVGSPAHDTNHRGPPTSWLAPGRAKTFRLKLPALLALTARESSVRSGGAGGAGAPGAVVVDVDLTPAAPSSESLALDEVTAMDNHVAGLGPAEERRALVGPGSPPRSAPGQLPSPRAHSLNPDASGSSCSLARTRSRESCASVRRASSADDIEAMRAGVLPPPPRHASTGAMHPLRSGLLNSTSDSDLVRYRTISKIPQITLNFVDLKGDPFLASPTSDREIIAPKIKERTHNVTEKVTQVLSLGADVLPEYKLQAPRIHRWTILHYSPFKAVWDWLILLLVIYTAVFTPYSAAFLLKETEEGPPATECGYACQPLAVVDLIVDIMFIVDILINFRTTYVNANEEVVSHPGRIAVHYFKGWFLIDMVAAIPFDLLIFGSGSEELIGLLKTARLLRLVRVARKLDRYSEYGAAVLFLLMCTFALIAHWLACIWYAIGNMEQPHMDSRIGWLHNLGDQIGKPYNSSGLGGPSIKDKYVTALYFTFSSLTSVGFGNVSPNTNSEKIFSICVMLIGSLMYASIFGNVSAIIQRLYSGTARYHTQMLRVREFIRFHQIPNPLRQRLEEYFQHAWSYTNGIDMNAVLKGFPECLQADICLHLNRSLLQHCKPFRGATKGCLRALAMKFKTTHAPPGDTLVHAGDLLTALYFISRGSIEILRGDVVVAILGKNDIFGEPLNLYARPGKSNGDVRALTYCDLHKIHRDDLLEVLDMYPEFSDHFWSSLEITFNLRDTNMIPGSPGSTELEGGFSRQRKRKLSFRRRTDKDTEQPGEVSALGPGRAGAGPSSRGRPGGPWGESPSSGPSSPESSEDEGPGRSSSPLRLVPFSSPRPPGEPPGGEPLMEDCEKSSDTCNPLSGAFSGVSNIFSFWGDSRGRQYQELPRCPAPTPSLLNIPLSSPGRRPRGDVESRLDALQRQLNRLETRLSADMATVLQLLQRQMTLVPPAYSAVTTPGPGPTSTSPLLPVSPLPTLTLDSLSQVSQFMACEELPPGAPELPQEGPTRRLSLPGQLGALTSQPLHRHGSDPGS
Outline: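 CHO cells stably expressing hERG, whole-cell QPatch. Vehicle applied 5 min, then 0.3, 3.0, 10 and 30 µM in rising order, each concentration applied twice. Current measured after 5 min as the average of 3 voltage pulses; block taken relative to vehicle pretreatment, mean ± SEM.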

[8] = Negative allosteric modulation of human GluN1a/GluN2A receptor expressed in CHO cells assessed as inhibition of glutamate and glycine-induced calcium flux preincubated for 5 mins followed by glutamate and glycine addition and measured after 5 mins by calcium 5 dye based FLIPR assay; assay type: cell-based
Outline: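 Tet-On CHO T-Rex cells expressing hGluN1a with GluN2A, 2B, 2C or 2D, plated at 20,000 cells/well and induced 24 h before the assay in the presence of ketamine. Cells loaded 1 h at room temperature with Calcium 5 dye, pH 7.4 HEPES buffer. Compound added 5 min, then glutamate (~EC80) plus 10 µM glycine for 5 min; FLIPR fluorescence normalized to control wells. Three independent runs in duplicate (two for some).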

[9] = Drug level in Sprague-Dawley rat brain striatum at 0.03 mg/kg, iv after 120 min by LC-MS/MS analysis; assay type: ADME, organism-based; settings: read-out: Drug uptake; outline: as §2
[10] = Tmax in monkey at 0.5 mg/kg, po by LC-MS/MS analysis; assay type: ADME, organism-based, Macaca mulatta; settings: rhesus monkey, in vivo
[11] = Cmax in Sprague-Dawley rat at 500 mg/kg/day, po administered as nanosuspension measured for 14 days measured post last dose by LC-MS/MS analysis; assay type: ADME, organism-based; design: route oral, time 14 day, dose 500 mg/kg/day; settings: in vivo
Outline: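 Repeated daily oral dosing of the nanosuspension to rats for 14 days, up to 500 mg/kg/day.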

[12] = Drug level in Sprague-Dawley rat brain cortex at 0.03 mg/kg, iv after 5 to 120 mins by LC-MS/MS analysis; assay type: ADME, organism-based; settings: in vivo, time 5-120 min; outline: as §2
[13] = Half life in monkey at 0.5 mg/kg, po by LC-MS/MS analysis; assay type: ADME, organism-based, Macaca mulatta; settings: rhesus monkey, in vivo
[14] = Volume of distribution at steady state in Sprague-Dawley rat at 0.5 mg/kg, iv by LC-MS/MS analysis; assay type: ADME, organism-based; settings: in vivo, read-out: Vdss
Outline: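 Rat PK at 0.5 mg/kg i.v. and 2.5 mg/kg p.o., vehicle 20% HP-β-CD. n=3, values given as mean ± SD.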

[15] = biological target: T2, Aryl hydrocarbon receptor (Homo sapiens, UniProt P35869); assay: Activation of human AHR expressed in human 1A2-DRE cells assessed as induction of CYP1A by luciferase reporter gene assay relative to control; assay type: ADME, cell-based; outline: as §1
T2 sequence (P35869 whole entry): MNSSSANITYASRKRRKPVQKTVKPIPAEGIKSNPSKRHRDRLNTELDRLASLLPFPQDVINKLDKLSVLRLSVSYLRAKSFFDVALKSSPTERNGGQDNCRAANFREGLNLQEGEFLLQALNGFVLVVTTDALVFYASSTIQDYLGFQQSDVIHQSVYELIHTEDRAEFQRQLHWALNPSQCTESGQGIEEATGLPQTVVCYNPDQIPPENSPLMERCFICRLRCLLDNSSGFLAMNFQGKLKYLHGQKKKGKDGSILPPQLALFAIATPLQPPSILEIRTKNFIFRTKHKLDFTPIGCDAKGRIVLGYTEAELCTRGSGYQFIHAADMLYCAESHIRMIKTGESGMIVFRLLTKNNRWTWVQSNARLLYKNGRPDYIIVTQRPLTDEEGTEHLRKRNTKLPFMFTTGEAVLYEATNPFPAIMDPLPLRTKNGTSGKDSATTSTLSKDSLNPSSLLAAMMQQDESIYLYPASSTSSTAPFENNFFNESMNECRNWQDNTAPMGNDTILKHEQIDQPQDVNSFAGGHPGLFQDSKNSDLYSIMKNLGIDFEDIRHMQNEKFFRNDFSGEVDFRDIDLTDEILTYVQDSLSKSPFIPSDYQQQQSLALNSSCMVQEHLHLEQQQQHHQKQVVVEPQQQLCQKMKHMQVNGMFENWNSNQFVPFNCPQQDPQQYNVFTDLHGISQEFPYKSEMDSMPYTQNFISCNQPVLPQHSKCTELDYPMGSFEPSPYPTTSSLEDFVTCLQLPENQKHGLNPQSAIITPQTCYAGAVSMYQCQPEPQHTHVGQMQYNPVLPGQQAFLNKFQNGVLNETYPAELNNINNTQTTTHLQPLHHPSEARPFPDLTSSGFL

Cn1c(=O)n(CC(=O)N2CCC2)c2cc(-c3ccc(C(F)(F)F)s3)cnc21
Activity [1]: < 20% | concentration at 2 h [2]: 0.0101 µg/mL | Tmax [3]: 1 h | Cmax [4]: 0.167 µg/mL | bioavailability [5]: 43% | solubility at 72 h [6]: < 4 µM | IC50 [7]: > 30 µM | IC50 [8]: > 10 µM | concentration at 2 h [9]: 0.0098 µg/mL | Tmax [10]: 1 h | Cmax [11]: 21.7 µg/mL | Drug uptake [12]: Active | half-life [13]: 1 h | Vd [14]: 1.9 L/kg | Activity [15]: < 20%
